Data: ChEMBL document CHEMBL1154595, “Discovery of selective nonpeptidergic neuropeptide FF2 receptor agonists” (J Med Chem, 2009)
The source made the active and inactive calls.

Legend:
[1] = molecular target: T1, Neuropeptide FF receptor 1 (Homo sapiens, UniProt Q9GZQ6); assay: Agonist activity at human NPFF1 receptor expressed in cells assessed as beta-galactosidase levels at […] after 5 days; format: functional, cell-based
[2] = molecular target: T2, Neuropeptide FF receptor 2 (Homo sapiens, UniProt Q9Y5X5); assay: Agonist activity at human NPFF2 receptor expressed in cells assessed as beta-galactosidase levels at […] after 5 days; format: functional, cell-based
T2 sequence (Q9Y5X5 whole entry): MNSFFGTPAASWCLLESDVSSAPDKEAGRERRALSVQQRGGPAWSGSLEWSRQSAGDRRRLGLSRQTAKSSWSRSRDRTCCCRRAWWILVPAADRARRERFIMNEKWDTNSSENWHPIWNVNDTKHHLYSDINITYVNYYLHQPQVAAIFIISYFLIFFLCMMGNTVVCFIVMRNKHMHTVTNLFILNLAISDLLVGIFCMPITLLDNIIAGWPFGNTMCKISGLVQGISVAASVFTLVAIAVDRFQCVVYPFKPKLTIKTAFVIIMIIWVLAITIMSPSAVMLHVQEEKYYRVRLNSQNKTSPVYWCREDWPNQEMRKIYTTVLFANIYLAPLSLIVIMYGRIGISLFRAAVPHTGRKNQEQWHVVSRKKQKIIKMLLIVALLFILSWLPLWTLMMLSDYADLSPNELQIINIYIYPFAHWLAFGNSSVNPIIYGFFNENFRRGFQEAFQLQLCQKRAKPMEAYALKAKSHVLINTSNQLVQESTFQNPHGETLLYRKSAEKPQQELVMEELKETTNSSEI

[3] = molecular target: T2, Neuropeptide FF receptor 2; assay: Agonist activity at human NPFF2 receptor expressed in cells assessed as beta-galactosidase levels after 5 days; format: functional, cell-based
Summary of the method: (§1)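 Functional R-SAT assay at human NPFF1 and NPFF2 receptors in agonist mode. Dose-response curves were built from seven concentrations, each tested in triplicate. Values are mean ± SEM of at least three independent experiments.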

[4] = molecular target: T1, Neuropeptide FF receptor 1; assay: Agonist activity at human NPFF1 receptor expressed in cells assessed as beta-galactosidase levels after 5 days; format: functional, cell-based; summary of the method: as §1
Rattus norvegicus [5] = organism: Rattus norvegicus; assay: Antiallodynic activity in Sprague-Dawley rat Kim-Chung model of neuropathic pain assessed mechanical-stimuli induced paw withdrawal threshold in presence of […]-antagonist dansyl-PQR-amide; format: functional, organism-based
Summary of the method: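 Rats with spinal nerve ligation, plus sham-operated rats. Tactile allodynia was scored as a significant reduction in paw withdrawal threshold. The selective NPFF1 antagonist dansylPQRamide was given at 30 mg/kg ip alongside the test agonist, with systemic dosing.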

Rattus norvegicus [6] = assay: Antiinflammatory activity in ip dosed Sprague-Dawley rat assessed as inhibition of carrageenan-induced thermal hypersensitivity by hotplate test; format: functional, organism-based
Summary of the method: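 Acute inflammatory pain was produced in rats by carrageenan. Thermal hypersensitivity was measured by hot plate test on a metal plate held at 52 °C.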

Rattus norvegicus [7] = assay: Antiinflammatory activity in ip dosed Sprague-Dawley rat assessed as inhibition of carrageenan-induced paw edema; format: functional, organism-based
[8] = molecular target: T1, Neuropeptide FF receptor 1; assay: Agonist activity at human NPFF1 receptor expressed in HEK293T cells assessed as inhibition of PGE2-induced cAMP release; set-up: Activity: scale not given: the % may be the effect or the level left; settings: HEK-293T
Rattus norvegicus [9] = assay: Antiallodynic activity in Sprague-Dawley rat Kim-Chung model of neuropathic pain assessed mechanical-stimuli induced paw withdrawal threshold at 30 mg/kg; format: functional, organism-based; set-up: dose 30 mg/kg
Summary of the method: (§2)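 Rats underwent spinal nerve ligation (SNL), with sham-operated rats also used. Tactile allodynia was defined as a significant reduction in paw withdrawal threshold to mechanical stimuli.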

[10] = molecular target: T2, Neuropeptide FF receptor 2; assay: Agonist activity at human NPFF2 receptor expressed in HEK293T cells assessed as inhibition of PGE2-induced cAMP release; settings: HEK-293T
Rattus norvegicus [11] = organism: Rattus norvegicus; assay: Antiallodynic activity in Sprague-Dawley rat Kim-Chung model of neuropathic pain assessed mechanical-stimuli induced paw withdrawal threshold; format: functional, organism-based; summary of the method: as §2
[12] = Activity at alpha-adrenergic receptor
[13] = molecular target: T1, Neuropeptide FF receptor 1; assay: Antagonist activity at human NPFF1 receptor expressed in HEK293T cells assessed as inhibition of PGE2-induced cAMP release; format: functional, cell-based; settings: HEK-293T
Rattus norvegicus [14] = assay: Antiallodynic activity in Sprague-Dawley rat Kim-Chung model of neuropathic pain assessed mechanical-stimuli induced paw withdrawal threshold at 10 mg/kg; format: functional, organism-based; set-up: dose 10 mg/kg; summary of the method: as §2
[15] = Distribution coefficient, log D of the compound; format: physicochemical; settings: octanol/water
[16] = Lipophilicity, log P of the compound; format: physicochemical; settings: octanol/water
[17] = Half life in Sprague-Dawley rat; format: ADME, organism-based; settings: in vivo
[18] = Clearance in rat liver microsomes; format: ADME, Microsome
Summary of the method: (§3)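 Stability was measured in human and in rat liver microsomes. Clearance is reported in μL/(min·mg) and related to liver blood flow.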

[19] = Oral bioavailability in Sprague-Dawley rat; format: ADME, organism-based; settings: in vivo
[20] = Dissociation constant, pKa of the compound; format: physicochemical
[21] = Clearance in human liver microsomes; format: ADME, Microsome; summary of the method: as §3

T1 sequence (Q9GZQ6 whole entry): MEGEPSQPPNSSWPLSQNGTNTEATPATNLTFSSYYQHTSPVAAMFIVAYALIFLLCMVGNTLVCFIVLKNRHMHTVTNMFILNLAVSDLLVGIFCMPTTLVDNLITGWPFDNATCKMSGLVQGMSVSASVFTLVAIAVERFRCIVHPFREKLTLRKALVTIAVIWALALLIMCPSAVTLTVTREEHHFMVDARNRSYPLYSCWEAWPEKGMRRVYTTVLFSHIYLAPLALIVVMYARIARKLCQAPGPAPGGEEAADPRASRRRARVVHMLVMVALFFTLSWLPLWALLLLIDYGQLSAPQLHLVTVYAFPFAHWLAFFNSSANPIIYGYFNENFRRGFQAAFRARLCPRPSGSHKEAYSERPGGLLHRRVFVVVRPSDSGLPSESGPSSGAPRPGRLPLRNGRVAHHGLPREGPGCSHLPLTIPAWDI

For CCCCCNC(=N)N/N=C/c1c[nH]c2ccc(OC)cc12, the Activity [1] was “inactive” and the Activity [2] was “inactive”.
CC(C)c1ccccc1-c1ccc(/C=N/NC(=N)N)o1 showed an Efficacy [1] of 62%, an Efficacy [2] of 70% and an EC50 [3] of 0.2 µM. For the same compound, the EC50 [4] was 0.158 µM.
For CN(C)c1cccc2c(S(=O)(=O)N3CCC[C@H]3C(=O)N[C@@H](CCC(N)=O)C(=O)N[C@@H](CCCNC(=N)N)C(N)=O)cccc12, the Activity (Rattus norvegicus [5]) was “Active”.
For C/C(=N\N=C(N)N)c1ccc(Cl)c(Cl)c1, the Efficacy [1] was “inactive”, the Efficacy [2] was 64% and the EC50 [3] was 0.501 µM.
For N=C(N)N/N=C/c1ccc(Br)c(Br)c1, the Efficacy [1] was “inactive” and the Efficacy [2] was 90%.
In the case of C/C(=N\NC(=N)N)c1ccc(Cl)c(C(F)(F)F)c1, the Efficacy [1] is reported as “inactive”, the Efficacy [2] is reported as 66% and the EC50 [3] is reported as 0.398 µM.
Cc1ccccc1-c1ccc(/C=N/NC(=N)N)o1 showed an Efficacy [1] of 55%, an Efficacy [2] of 90% and an EC50 [3] of 0.1 µM. It also gave an EC50 [4] of 0.0794 µM.
In the case of N=C(N)N/N=C/c1ccc(Cl)c(C(F)(F)F)c1, the Efficacy [1] is reported as 46%, the Efficacy [2] is reported as 114% and the Activity (Rattus norvegicus [6]) is reported as “Dose-dependent effect”. The Activity (Rattus norvegicus [7]) was “inactive”, the Activity [8] was 42% and the Activity (Rattus norvegicus [9]) was “Active”. For the same compound, the EC50 [4] was over 3.16 µM and the Efficacy [10] was 89%.
For N=C(N)N/N=C/c1c(Cl)cccc1Cl, the Activity [1] was “inactive” and the Activity [2] was “inactive”.
In the case of N=C(N)N/N=C/c1ccc(-c2ccccc2C(F)(F)F)o1, the Efficacy [1] is reported as 55%, the Activity (Rattus norvegicus [11]) is reported as “inactive” and the Efficacy [2] is reported as 73%. For the same compound, the EC50 [3] was 0.1 µM, the Efficacy [8] was 93% and the EC50 [4] was 0.0398 µM. It also gave an Efficacy [10] of 114%.
With N=C(N)N/N=C/c1ccc(Cl)c(Cl)c1 the Activity [12] was “inactive”, the Efficacy [1] was 18% and the Activity [13] was “inactive”. For the same compound, the Efficacy [2] was 68%, the Activity (Rattus norvegicus [6]) was “Dose-dependent effect” and the Activity (Rattus norvegicus [7]) was “inactive”. The Activity (Rattus norvegicus [14]) was “Active”.
N=C(N)N/N=C/c1ccc(-c2ccccc2C(F)(F)F)s1 showed an Efficacy [1] of 44%, an Efficacy [2] of 55% and an EC50 [3] of 0.158 µM. The EC50 [4] was 0.126 µM.
For Cn1c(/C=N/NC(=N)N)ccc1-c1ccccc1C(F)(F)F, the Efficacy [1] was 36%, the Efficacy [2] was 72% and the EC50 [3] was 0.126 µM. It also gave an EC50 [4] of 0.316 µM.
In the case of NC(N)=N/N=C/c1ccc(Cl)c(Cl)c1, the logD [15] is reported as 1.8, the logP [16] is reported as 2.8 and the EC50 [3] is reported as 1 µM. The half-life [17] was 2.5 h, the microsomal CLint [18] was 18 µL/min/mg and the bioavailability [19] was 43%. It also gave a pKa [20] of 8.4 and a microsomal CLint [21] of 26 µL/min/mg.
Work on N=C(N)N/N=C(\c1ccccc1)c1ccc(Cl)c(Cl)c1 yielded an Efficacy [1] of 46%, an Efficacy [2] of 63% and an EC50 [3] of 0.794 µM. It also gave an EC50 [4] of 0.794 µM.
